Reference: ChEMBL document CHEMBL1671641, “1,5-benzodiazepines, a novel class of hepatitis C virus polymerase nonnucleoside inhibitors” (Antimicrob Agents Chemother, 2008)

Key:
[1] = molecular target: Human immunodeficiency virus type 1 reverse transcriptase (Human immunodeficiency virus 1, UniProt Q72547); experiment: Inhibition of Human immunodeficiency virus 1 reverse transcriptase expressed in Escherichia coli by scintillation proximity assay
Procedure, shortened: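 N-terminal His6 HIV-1 RT was expressed in E. coli BL21(DE3), induced overnight at 37°C with 0.4 mM IPTG. The homodimer was purified by Ni-NTA and heparin chromatography. Activity was measured by scintillation proximity assay at 2.5 nM enzyme, with efavirenz as reference inhibitor.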

[2] = Cytotoxicity against CMV-Luc transfected human HuH7 cells after 5 days; format: cell-based, Huh-7; conditions: for CC50: huh-7, 120 h, 120 h
[3] = Inhibition of Dengue virus RNA-dependent RNA polymerase
Procedure, shortened: (§1)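 Each enzyme–compound pair was tested in duplicate over 0.8 to 100 μM, with 100 μM as the highest dose. Each run included a no-inhibitor control, a solvent dilution (0.016 to 2% DMSO) and the relevant reference inhibitor. Percent inhibition at 100 μM was recorded for polymerase γ.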

Hepatitis C virus [4] = experiment: Antiviral activity against Hepatitis C virus 1b infected in human HuH7 cells assessed as inhibition of viral replication after 3 days by luciferase reporter assay; format: functional, organism-based, Hepacivirus hominis, genotype 1b, Huh-7
Procedure, shortened: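 HCV 1b subgenomic luciferase reporter replicon (clone ET) cells, 2,500 per well, were exposed to a nine-point 1/4 dilution series for 3 days. Replication was read as luciferase activity. Values are means ± SD from 2 to 23 independent experiments run in quadruplicate.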

DNA polymerase beta = DNA polymerase beta (Homo sapiens, UniProt P06746); experiment: Inhibition of human DNA polymerase beta; procedure, shortened: as §1
[5] = molecular target: T1, DNA polymerase subunit gamma-1 (Homo sapiens, UniProt P54098); experiment: Inhibition of human DNA polymerase gamma; procedure, shortened: as §1
T1 sequence (P54098 whole entry): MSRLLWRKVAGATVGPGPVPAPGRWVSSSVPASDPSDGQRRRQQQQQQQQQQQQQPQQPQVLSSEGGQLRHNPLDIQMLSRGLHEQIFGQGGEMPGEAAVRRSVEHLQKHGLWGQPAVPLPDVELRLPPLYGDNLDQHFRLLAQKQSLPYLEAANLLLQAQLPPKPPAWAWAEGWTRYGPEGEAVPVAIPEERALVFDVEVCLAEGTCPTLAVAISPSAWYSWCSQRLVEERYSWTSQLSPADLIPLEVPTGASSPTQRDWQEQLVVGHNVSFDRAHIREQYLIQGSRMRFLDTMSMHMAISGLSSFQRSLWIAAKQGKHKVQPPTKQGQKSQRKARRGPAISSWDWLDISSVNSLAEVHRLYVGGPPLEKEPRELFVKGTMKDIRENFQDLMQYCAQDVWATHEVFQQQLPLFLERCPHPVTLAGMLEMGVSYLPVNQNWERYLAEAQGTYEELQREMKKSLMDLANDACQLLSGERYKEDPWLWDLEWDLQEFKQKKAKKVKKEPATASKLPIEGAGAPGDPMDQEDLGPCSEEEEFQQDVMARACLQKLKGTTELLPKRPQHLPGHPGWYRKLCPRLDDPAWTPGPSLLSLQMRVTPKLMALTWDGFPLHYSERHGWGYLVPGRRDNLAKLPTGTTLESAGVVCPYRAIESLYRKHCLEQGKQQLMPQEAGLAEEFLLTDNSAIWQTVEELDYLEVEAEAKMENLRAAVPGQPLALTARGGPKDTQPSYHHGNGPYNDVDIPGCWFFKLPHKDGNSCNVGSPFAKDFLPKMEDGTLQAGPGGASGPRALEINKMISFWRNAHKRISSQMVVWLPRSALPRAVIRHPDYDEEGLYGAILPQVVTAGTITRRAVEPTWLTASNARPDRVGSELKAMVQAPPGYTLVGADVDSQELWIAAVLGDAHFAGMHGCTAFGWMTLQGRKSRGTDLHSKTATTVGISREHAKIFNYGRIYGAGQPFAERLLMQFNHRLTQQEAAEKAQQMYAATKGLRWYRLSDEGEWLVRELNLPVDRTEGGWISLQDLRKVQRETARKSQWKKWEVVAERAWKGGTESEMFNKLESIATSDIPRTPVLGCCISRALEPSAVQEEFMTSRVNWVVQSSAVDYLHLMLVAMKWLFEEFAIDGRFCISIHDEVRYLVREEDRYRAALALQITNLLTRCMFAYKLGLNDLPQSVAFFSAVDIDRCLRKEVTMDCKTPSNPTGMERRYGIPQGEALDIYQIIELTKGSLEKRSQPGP

Hepatitis C virus [6] = experiment: Inhibition of Hepatitis C virus 1b J4 recombinant NS5B Cdelta 21 RNA dependent RNA polymerase overexpressed in Escherichia coli BL21 (DE3); set-up: species or system Hepatitis C virus subtype 1b
[7] = molecular target: T2, DNA polymerase alpha catalytic subunit (Homo sapiens, UniProt P09884); experiment: Inhibition of human DNA polymerase alpha; procedure, shortened: as §1
T2 sequence (P09884 whole entry): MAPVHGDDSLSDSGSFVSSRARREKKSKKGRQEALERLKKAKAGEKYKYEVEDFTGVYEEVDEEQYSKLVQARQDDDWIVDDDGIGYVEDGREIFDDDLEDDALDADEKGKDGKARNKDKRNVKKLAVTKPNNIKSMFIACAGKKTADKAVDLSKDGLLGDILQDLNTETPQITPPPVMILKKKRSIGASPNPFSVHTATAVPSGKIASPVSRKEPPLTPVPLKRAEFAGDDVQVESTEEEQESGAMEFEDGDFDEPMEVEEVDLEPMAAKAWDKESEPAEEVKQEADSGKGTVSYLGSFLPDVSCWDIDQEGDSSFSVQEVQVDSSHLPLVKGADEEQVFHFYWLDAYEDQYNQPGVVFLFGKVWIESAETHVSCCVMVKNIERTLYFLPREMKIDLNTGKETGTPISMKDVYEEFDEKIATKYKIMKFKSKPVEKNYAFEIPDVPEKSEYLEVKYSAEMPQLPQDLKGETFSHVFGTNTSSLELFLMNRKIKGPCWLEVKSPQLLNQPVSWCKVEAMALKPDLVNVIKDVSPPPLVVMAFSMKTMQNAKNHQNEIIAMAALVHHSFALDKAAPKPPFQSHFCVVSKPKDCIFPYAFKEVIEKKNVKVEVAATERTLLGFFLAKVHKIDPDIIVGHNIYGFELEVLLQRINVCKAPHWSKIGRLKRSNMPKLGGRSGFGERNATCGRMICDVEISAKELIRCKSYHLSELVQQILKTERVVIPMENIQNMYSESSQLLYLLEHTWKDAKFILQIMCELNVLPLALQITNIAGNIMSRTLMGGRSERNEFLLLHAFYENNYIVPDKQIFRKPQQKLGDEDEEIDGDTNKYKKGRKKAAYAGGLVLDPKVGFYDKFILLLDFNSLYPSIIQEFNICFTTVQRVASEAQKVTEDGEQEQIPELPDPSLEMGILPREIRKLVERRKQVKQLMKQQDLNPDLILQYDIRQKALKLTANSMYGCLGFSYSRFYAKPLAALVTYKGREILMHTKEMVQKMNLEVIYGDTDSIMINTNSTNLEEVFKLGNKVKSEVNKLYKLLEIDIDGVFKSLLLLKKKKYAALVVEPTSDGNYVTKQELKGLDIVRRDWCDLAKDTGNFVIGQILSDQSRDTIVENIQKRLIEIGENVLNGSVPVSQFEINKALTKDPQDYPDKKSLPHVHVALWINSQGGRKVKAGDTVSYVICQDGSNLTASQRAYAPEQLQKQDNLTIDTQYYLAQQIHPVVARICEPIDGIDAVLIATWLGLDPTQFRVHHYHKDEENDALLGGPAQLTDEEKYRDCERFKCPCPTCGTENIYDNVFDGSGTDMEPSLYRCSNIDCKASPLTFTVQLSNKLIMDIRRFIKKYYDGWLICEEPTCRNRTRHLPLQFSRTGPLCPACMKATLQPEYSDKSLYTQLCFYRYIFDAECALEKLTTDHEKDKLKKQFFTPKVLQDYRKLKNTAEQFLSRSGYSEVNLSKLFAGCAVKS

[8] = (§2) Cytotoxicity against LTR-Luc transfected human MT4 cells […] after 3 days by ATPLite assay; format: cell-based
Hepatitis C virus [9] = experiment: Ratio of EC50 for Hepatitis C virus 796 infected in HuH7 cells to EC50 for Hepatitis C virus 796 harboring NNI Y448A mutant site in NS5B infected in HuH7 cells; format: functional, Hepacivirus hominis, Huh-7
Procedure, shortened: (§3)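 NS5B NNI-site mutations were introduced into the genotype 1b ET subgenomic luciferase replicon by site-directed mutagenesis. RNA was made by in vitro transcription and tested in a transient-replication assay.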

Hepatitis C virus [10] = experiment: Ratio of EC50 for Hepatitis C virus 796 infected in HuH7 cells to EC50 for Hepatitis C virus 796 harboring NNI H95R mutant site in NS5B infected in HuH7 cells; format: functional, Hepacivirus hominis, Huh-7; procedure, shortened: as §3
Hepatitis C virus [11] = experiment: Ratio of EC50 for Hepatitis C virus 796 infected in HuH7 cells to EC50 for Hepatitis C virus 796 harboring NNI P495L mutant site in NS5B infected in HuH7 cells; format: functional, Hepacivirus hominis, Huh-7; procedure, shortened: as §3
Hepatitis C virus [12] = experiment: Ratio of EC50 for Hepatitis C virus 796 infected in HuH7 cells to EC50 for Hepatitis C virus 796 harboring NNI C316Y mutant site in NS5B infected in HuH7 cells; format: functional, Hepacivirus hominis, Huh-7; procedure, shortened: as §3
Hepatitis C virus [13] = experiment: Ratio of EC50 for Hepatitis C virus 796 infected in HuH7 cells to EC50 for Hepatitis C virus 796 harboring NNI M423T mutant site in NS5B infected in HuH7 cells; format: functional, Hepacivirus hominis, Huh-7; procedure, shortened: as §3
Hepatitis C virus [14] = experiment: Ratio of EC50 for Hepatitis C virus 796 infected in HuH7 cells to EC50 for Hepatitis C virus 796 harboring NNI M414Q mutant site in NS5B infected in HuH7 cells; format: functional, Hepacivirus hominis, Huh-7; procedure, shortened: as §3
Hepatitis C virus [15] = experiment: Inhibition of Hepatitis C virus 1b J4 recombinant NS5B Cdelta 21 RNA dependent RNA polymerase overexpressed in Escherichia coli BL21 (DE3) assessed as [alpha-33P]UTP incorporation by RdRp primer-independent transcription assay; set-up: species or system Hepatitis C virus subtype 1b
Procedure, shortened: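 De novo (primer-independent) RdRp assay: 190 nM NS5BΔ21 (1b J4) with 86 nM HCV 3′ UTR template RNA, 0.5 mM each ATP/GTP/CTP, 10 μM UTP plus [α-³³P]UTP, in 20 mM Tris-HCl pH 7.5, 1 mM DTT, 5 mM MgCl₂, 20 mM NaCl. Incubated 2 h at room temperature, stopped with EDTA/tRNA, TCA-precipitated on filters, and scintillation-counted. Quadruplicate.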

Hepatitis C virus [16] = experiment: Inhibition of Hepatitis C virus 1b J4 recombinant NS5B Cdelta 21 RNA dependent RNA polymerase overexpressed in Escherichia coli BL21 (DE3) by RdRp primer-dependent transcription assay; set-up: species or system Hepatitis C virus subtype 1b
MT4 = experiment: as §2; format: cell-based; conditions: mt4, 72 h, 72 h

SMILES | IC50 (Hepatitis C virus [15]) | CC50 [2] | EC50 (Hepatitis C virus [4]; huh-7) | IC50 (Hepatitis C virus [16]) | CC50 (MT4) | further results
COc1ccc(C2C3=C(CC(C)(C)CC3=O)Nc3ccccc3N2C(C)=O)cc1OCc1ccccc1 (stereo not drawn) |  |  |  |  |  | IC50 [1]: > 32 µM; CC50 at 120 h ([2]; CMV-Luc transfected HuH7 cells): 32 µM; IC50 [3]: > 100 µM; EC50 (Hepatitis C virus [4]; Hepatitis C virus, genotype 1b, Huh-7, 72 h): 12.3 µM; IC50 (DNA polymerase beta): > 100 µM; IC50 [5]: > 100 µM; IC50 (Hepatitis C virus [6]): 7.9 µM; IC50 [7]: > 100 µM; CC50 at 72 h [8]: 32 µM
CC(C)N(c1cc(-c2ccccc2)sc1C(=O)O)C(=O)[C@H]1CC[C@H](C)CC1 |  |  |  |  |  | fold change (FC) (Hepatitis C virus [9]): 10; fold change (FC) (Hepatitis C virus [10]): 10; fold change (FC) (Hepatitis C virus [11]): 10; fold change (FC) (Hepatitis C virus [12]): 10; fold change (FC) (Hepatitis C virus [13]): 10; fold change (FC) (Hepatitis C virus [14]): 10
CC(=O)N1c2ccccc2NC2=C(C(=O)CC(C)(C)C2)C1c1ccc(OCc2ccccc2)cc1 (single isomer, unassigned; 3a) | 0.54 µM | 19.2 µM | 15.3 µM | 1 µM | 22.2 µM | 
CC(=O)N1c2ccccc2NC2=C(C(=O)CC(C)(C)C2)C1c1ccc(OCc2ccccc2)cc1 (single isomer, unassigned; 3b) | 79.1 µM | 19.7 µM | 2 µM | 86.7 µM | 18.3 µM | 
CC(=O)N1c2ccccc2NC2=C(C(=O)CC(C)(C)C2)C1c1ccc(OCc2ccccc2)c(Cl)c1 (single isomer, unassigned; 4b) | > 32 µM | 21.2 µM | 0.6 µM | 35.9 µM | 12.9 µM | 
CC(=O)N1c2ccccc2NC2=C(C(=O)CC(C)(C)C2)C1c1ccc(OCc2ccccc2)cc1Cl (single isomer, unassigned; 5a) |  | 49 µM | 9.3 µM | 0.33 µM | 19.5 µM | 
CC(=O)N1c2ccccc2NC2=C(C(=O)CC(C)(C)C2)C1c1ccc(OCc2ccccc2)cc1Cl (single isomer, unassigned; 5b) |  | 53.7 µM | 3.9 µM | 83.1 µM | 17.3 µM | 
